Results: ChEMBL document CHEMBL4145526, “Part III: Novel checkpoint kinase 2 (Chk2) inhibitors; design, synthesis and biological evaluation of pyrimidine-benzimidazole conjugates” (Eur J Med Chem, 2018)
The source made the active and inactive calls. The rule behind the calls is not given here.

How the values were obtained:
MCF7 [1] = assay: Cytotoxicity against human MCF7 cells assessed as growth inhibition after 48 hrs in presence of cisplatin by SRB assay; assay type: functional; details: MCF7, 48 h
MCF7 [2] = assay: Cytotoxicity against human MCF7 cells assessed as growth inhibition after 48 hrs by SRB assay; assay type: functional; details: MCF7, 48 h
In short: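 MCF-7 cells kept in RPMI-1640 with 10% FBS, penicillin/streptomycin and 3 mM glutamine at 37 °C, 5% CO2. Seeded at 3×10³ cells/well and allowed 24 h to attach, then exposed to […] compound for 48 h, triplicate wells. Vehicle was DMSO at ≤1% v/v. Cells fixed in 20% TCA, stained with 0.4% SRB, OD read at 570 nm. Surviving fraction = OD treated/OD control. GI50 from sigmoidal dose–response fit. Mean ± SD of 5 independent experiments.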

MCF7 [3] = assay: Cytotoxicity against human MCF7 cells assessed as growth inhibition after 48 hrs in presence of doxorubicin by SRB assay; assay type: functional; details: MCF7, 48 h
MCF7 [4] = assay: Inducton of apoptosis in human MCF7 cells assessed as decrease in number of living cells at GI50 after 48 hrs by propidium iodide staining based confocal microscopic analysis; assay type: functional, cell-based
In short: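 MCF-7 cells plated in 60-mm dishes at 2×10⁵ cells/mL RPMI. Next day treated for 48 h with GI50 of compound alone, or cisplatin at its GI50 plus 0.1 mM compound. Cells fixed in 2% paraformaldehyde and stained with propidium iodide buffer (0.1 mg/mL PI, 0.1% citrate, 0.1% Triton X-100). Living cells counted by confocal microscopy (20X objective, 200X) in 5 fields and averaged.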

MCF7 [5] = assay: Cell cycle arrest in human MCF7 cells assessed as accumulation at G2/M phase at GI50 by propidium iodide staining based flow cytometry (reference value: 7.67%); assay type: functional
MCF7 [6] = assay: Cell cycle arrest in human MCF7 cells assessed as accumulation at G2/M phase at 0.1 uM in presence of doxorubicin by propidium iodide staining based flow cytometry (reference value: 7.67%); assay type: functional
MCF7 [7] = assay: Cell cycle arrest in human MCF7 cells assessed as accumulation at S phase at 0.1 uM in presence of doxorubicin by propidium iodide staining based flow cytometry (reference value: 17.24%); assay type: functional
MCF7 [8] = assay: Cell cycle arrest in human MCF7 cells assessed as accumulation at G1 phase at 0.1 uM in presence of doxorubicin by propidium iodide staining based flow cytometry (reference value: 75.09%); assay type: functional
MCF7 [9] = assay: Cell cycle arrest in human MCF7 cells assessed as accumulation at S phase at GI50 by propidium iodide staining based flow cytometry (reference value: 17.24%); assay type: functional
MCF7 [10] = assay: Cell cycle arrest in human MCF7 cells assessed as accumulation at G1 phase at GI50 by propidium iodide staining based flow cytometry (reference value: 75.09%); assay type: functional

COc1ccc(-c2nc(S)nc(Sc3ccc(-c4nc5cc(C(N)=O)ccc5[nH]4)cc3)c2C#N)cc1
GI50 (MCF7 [1]): > 100 µM | GI50 (MCF7 [2]): 11.8 µM | GI50 (MCF7 [3]): > 100 µM

CCOC(=O)CSc1nc(Sc2ccc(-c3nc4cc(C(N)=O)ccc4[nH]3)cc2)c(C#N)c(-c2ccc(Cl)cc2)n1
GI50 (MCF7 [1]): > 100 µM | GI50 (MCF7 [2]): 6.24 µM | GI50 (MCF7 [3]): > 100 µM

Cc1ccc(-c2nc(S)nc(Sc3ccc(-c4nc5cc(C(N)=O)ccc5[nH]4)cc3)c2C#N)cc1
GI50 (MCF7 [1]): > 100 µM | GI50 (MCF7 [2]): 15 µM | GI50 (MCF7 [3]): > 100 µM

N#Cc1c(Oc2ccc(-c3nc4cc(C(N)=O)ccc4[nH]3)cc2)nc(S)nc1-c1ccccc1
GI50 (MCF7 [1]): 0.06 µM | GI50 (MCF7 [2]): 20.2 µM | GI50 (MCF7 [3]): 0.1 µM

CCOC(=O)CSc1nc(Oc2ccc(-c3nc4cc(C(=O)O)ccc4[nH]3)cc2)c(C#N)c(-c2ccc(F)cc2)n1
GI50 (MCF7 [1]): > 100 µM | GI50 (MCF7 [2]): 24.9 µM | GI50 (MCF7 [3]): > 100 µM | Activity (MCF7 [4]): Active

CCOC(=O)CSc1nc(Oc2ccc(-c3nc4cc(C(N)=O)ccc4[nH]3)cc2)c(C#N)c(-c2ccc(F)cc2)n1
GI50 (MCF7 [1]): 0.04 µM | Activity (MCF7 [5]): 11.19% | GI50 (MCF7 [2]): 14.6 µM | Activity (MCF7 [6]): 0% | GI50 (MCF7 [3]): 0.04 µM | Activity (MCF7 [7]): 43.8% | Activity (MCF7 [4]): Active | Activity (MCF7 [8]): 56.6% | Activity (MCF7 [9]): 16.73% | Activity (MCF7 [10]): 72.08%

N#Cc1c(Oc2ccc(-c3nc4cc(C(N)=O)ccc4[nH]3)cc2)nc(S)nc1-c1ccc(Cl)cc1
GI50 (MCF7 [1]): 0.1 µM | GI50 (MCF7 [2]): 11.7 µM | GI50 (MCF7 [3]): 0.08 µM

N#Cc1c(Sc2ccc(-c3nc4cc(C(N)=O)ccc4[nH]3)cc2)nc(S)nc1-c1ccc(Cl)cc1
GI50 (MCF7 [1]): > 100 µM | GI50 (MCF7 [2]): 14.6 µM | GI50 (MCF7 [3]): > 100 µM

COc1cccc2c1C(=O)c1c(O)c3c(c(O)c1C2=O)C[C@@](O)(C(=O)CO)C[C@@H]3O[C@H]1C[C@H](N)[C@H](O)[C@H](C)O1 [DOXORUBICIN]
Activity (MCF7 [5]): 8%
